Assay results taken from ChEMBL document CHEMBL3414463, “Discovery of potent and selective 8-fluorotriazolopyridine c-Met inhibitors” (J Med Chem, 2015).

Tests used:
[1] = Clearance in Sprague-Dawley rat at 0.25 mg/kg, iv; type: ADME, organism-based; design: dose 0.25 mg/kg, route intravenous; settings: Sprague-Dawley, in vivo
[2] = Oral bioavailability in Sprague-Dawley rat at 2 mg/kg; type: ADME, organism-based; settings: in vivo
In short: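 Male Sprague-Dawley rats given 2.0 mg/kg orally in 2% (w/v) hydroxypropylmethylcellulose, 1% (w/v) Tween 80 in water, pH 2.2 (adjusted with HCl or MSA). Some inhibitors instead used 10% (v/v) dimethylacetamide in the same vehicle.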

[3] = target: T1, Hepatocyte growth factor receptor (Homo sapiens, UniProt P08581); assay: Inhibition of HGF-stimulated c-Met autophosphorylation in serum starved human PC3 cells pre-incubated for 1 hr followed by human recombinant HGF stimulation for 10 mins by quantitative electrochemiluminescence immunoassay; type: cell-based, PC-3
In short: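 Serum-starved PC-3 cells (plated in high-glucose DMEM/10% FBS, then 16 h in low-glucose DMEM with 0.1% BSA) were treated with a 10-point inhibitor dilution for 1 h at 37 °C. Cells were then stimulated with 200 ng/mL recombinant human HGF for 10 min and lysed. Phospho-c-Met was captured with biotinylated anti-c-Met and 4G10 by electrochemiluminescence. IC50, n ≥ 2.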

[4] = AUC (0 to infinity) in Sprague-Dawley rat at 0.25 mg/kg, iv; type: ADME, organism-based, Plasma; design: dose 0.25 mg/kg, route intravenous, time infinity; settings: Sprague-Dawley, plasma
[5] = target: T1, Hepatocyte growth factor receptor; assay: Inhibition of recombinant c-Met kinase domain (unknown origin) incubated for 30 mins using gastrin peptide substrate by HTRF assay
[6] = Volume of distribution at steady state in Sprague-Dawley rat at 0.25 mg/kg, iv; type: ADME, organism-based; design: dose 0.25 mg/kg, route intravenous; settings: in vivo, read-out: Vdss
In short: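 Male Sprague-Dawley rats were given a single IV dose of 0.25 mg/kg. The vehicle was DMSO, or for some compounds 20% (w/v) hydroxypropyl β-cyclodextrin in water adjusted to pH 3.5 with MSA. NC marks cases where the terminal disposition rate constant could not be characterized for lack of slope.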

[7] = Half life in Sprague-Dawley rat at 0.25 mg/kg, iv; type: ADME, organism-based; design: dose 0.25 mg/kg, route intravenous; settings: in vivo
[8] = target: Cytochrome P450 2D6 (Homo sapiens, UniProt P10635); assay: Inhibition of CYP2D6 (unknown origin); type: ADME
[9] = target: Cytochrome P450 3A4 (Homo sapiens, UniProt P08684); assay: Inhibition of CYP3A4 (unknown origin); type: ADME
[10] = tested on: Liver microsome; assay: Stability in rat liver microsomes assessed as compound turnover rate; type: ADME
[11] = tested on: Liver microsome; assay: Stability in human liver microsomes assessed as compound turnover rate; type: ADME
[12] = tested on: Liver microsome; assay: Drug level in dog liver microsomes treated with 5-(8-Fluoro-3-(1-(3-methoxyquinolin-6-yl)ethyl)[1,2,4]-triazolo[4,3-a]pyridin-6-yl)-3-methylisoxazole assessed as compound formation in presence of NADPH by LC-MS/MS method; type: ADME, Canis lupus familiaris
In short: (§1)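 Compound incubated with NADPH in mouse, rat, dog, monkey or human liver microsomes. Metabolites were identified by accurate mass spectrometry and MS/MS, and selected ion chromatograms were used to build metabolite profiles.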

[13] = Drug level in mouse liver microsomes treated with 5-(8-Fluoro-3-(1-(3-methoxyquinolin-6-yl)ethyl)[1,2,4]-triazolo[4,3-a]pyridin-6-yl)-3-methylisoxazole assessed as compound formation in presence of NADPH by LC-MS/MS method; type: ADME; in short: as §1
[14] = tested on: Liver microsome; assay: Drug level in rat liver microsomes treated with 5-(8-Fluoro-3-(1-(3-methoxyquinolin-6-yl)ethyl)[1,2,4]-triazolo[4,3-a]pyridin-6-yl)-3-methylisoxazole assessed as compound formation in presence of NADPH by LC-MS/MS method; type: ADME; in short: as §1
[15] = tested on: Liver microsome; assay: Drug level in human liver microsomes treated with 5-(8-Fluoro-3-(1-(3-(2-methoxyethoxy)quinolin-6-yl)ethyl)-[1,2,4]triazolo[4,3-a]pyridin-6-yl)-3-methylisoxazole assessed as compound formation in presence of NADPH by LC-MS/MS method; type: ADME; in short: as §1
[16] = Drug level in mouse liver microsomes treated with 5-(8-Fluoro-3-(1-(3-(2-methoxyethoxy)quinolin-6-yl)ethyl)-[1,2,4]triazolo[4,3-a]pyridin-6-yl)-3-methylisoxazole assessed as compound formation in presence of NADPH by LC-MS/MS method; type: ADME; in short: as §1
[17] = tested on: Liver microsome; assay: Drug level in dog liver microsomes treated with 5-(8-Fluoro-3-(1-(3-(2-methoxyethoxy)quinolin-6-yl)ethyl)-[1,2,4]triazolo[4,3-a]pyridin-6-yl)-3-methylisoxazole assessed as compound formation in presence of NADPH by LC-MS/MS method; type: ADME, Canis lupus familiaris; in short: as §1
[18] = Drug level in monkey liver microsomes treated with 5-(8-Fluoro-3-(1-(3-(2-methoxyethoxy)quinolin-6-yl)ethyl)-[1,2,4]triazolo[4,3-a]pyridin-6-yl)-3-methylisoxazole assessed as compound formation in presence of NADPH by LC-MS/MS method; type: ADME, Macaca mulatta; settings: rhesus monkey; in short: as §1
[19] = tested on: Liver microsome; assay: Drug level in rat liver microsomes treated with 5-(8-Fluoro-3-(1-(3-(2-methoxyethoxy)quinolin-6-yl)ethyl)-[1,2,4]triazolo[4,3-a]pyridin-6-yl)-3-methylisoxazole assessed as compound formation in presence of NADPH by LC-MS/MS method; type: ADME; in short: as §1

T1 sequence (P08581 whole entry): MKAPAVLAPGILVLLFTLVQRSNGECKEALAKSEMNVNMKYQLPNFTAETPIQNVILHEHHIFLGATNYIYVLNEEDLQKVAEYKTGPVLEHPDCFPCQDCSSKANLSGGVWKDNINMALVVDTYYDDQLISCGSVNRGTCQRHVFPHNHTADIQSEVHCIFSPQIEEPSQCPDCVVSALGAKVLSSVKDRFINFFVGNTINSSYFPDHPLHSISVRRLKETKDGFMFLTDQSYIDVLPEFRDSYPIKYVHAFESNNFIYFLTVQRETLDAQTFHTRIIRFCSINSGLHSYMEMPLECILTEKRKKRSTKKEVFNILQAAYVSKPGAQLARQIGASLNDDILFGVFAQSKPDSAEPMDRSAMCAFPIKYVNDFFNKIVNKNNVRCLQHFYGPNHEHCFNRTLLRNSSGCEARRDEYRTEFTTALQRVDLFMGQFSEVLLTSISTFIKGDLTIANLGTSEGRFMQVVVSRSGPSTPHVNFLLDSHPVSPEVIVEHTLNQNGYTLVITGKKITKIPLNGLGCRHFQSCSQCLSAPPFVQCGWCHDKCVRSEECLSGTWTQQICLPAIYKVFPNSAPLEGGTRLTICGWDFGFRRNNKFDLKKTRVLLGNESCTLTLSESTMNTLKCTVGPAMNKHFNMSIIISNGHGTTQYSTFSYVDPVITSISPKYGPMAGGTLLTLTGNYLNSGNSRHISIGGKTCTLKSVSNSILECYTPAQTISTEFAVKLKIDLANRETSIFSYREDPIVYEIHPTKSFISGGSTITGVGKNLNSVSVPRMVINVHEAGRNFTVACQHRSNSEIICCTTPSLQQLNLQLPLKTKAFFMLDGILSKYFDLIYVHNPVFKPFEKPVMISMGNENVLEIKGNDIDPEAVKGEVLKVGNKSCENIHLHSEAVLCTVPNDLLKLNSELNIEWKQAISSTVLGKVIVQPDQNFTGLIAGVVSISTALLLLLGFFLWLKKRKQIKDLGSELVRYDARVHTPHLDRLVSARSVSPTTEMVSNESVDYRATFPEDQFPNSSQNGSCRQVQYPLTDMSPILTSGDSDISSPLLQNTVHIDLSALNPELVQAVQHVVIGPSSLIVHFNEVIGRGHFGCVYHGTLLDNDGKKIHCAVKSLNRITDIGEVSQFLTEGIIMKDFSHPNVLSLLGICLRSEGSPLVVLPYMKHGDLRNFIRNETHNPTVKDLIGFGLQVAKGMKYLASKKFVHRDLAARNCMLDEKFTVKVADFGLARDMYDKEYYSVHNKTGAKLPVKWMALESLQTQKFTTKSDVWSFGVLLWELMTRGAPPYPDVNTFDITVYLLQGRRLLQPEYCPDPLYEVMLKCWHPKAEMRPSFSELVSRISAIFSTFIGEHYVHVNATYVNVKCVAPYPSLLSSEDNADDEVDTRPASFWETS
Sequence of Cytochrome P450 2D6 (P10635 whole entry): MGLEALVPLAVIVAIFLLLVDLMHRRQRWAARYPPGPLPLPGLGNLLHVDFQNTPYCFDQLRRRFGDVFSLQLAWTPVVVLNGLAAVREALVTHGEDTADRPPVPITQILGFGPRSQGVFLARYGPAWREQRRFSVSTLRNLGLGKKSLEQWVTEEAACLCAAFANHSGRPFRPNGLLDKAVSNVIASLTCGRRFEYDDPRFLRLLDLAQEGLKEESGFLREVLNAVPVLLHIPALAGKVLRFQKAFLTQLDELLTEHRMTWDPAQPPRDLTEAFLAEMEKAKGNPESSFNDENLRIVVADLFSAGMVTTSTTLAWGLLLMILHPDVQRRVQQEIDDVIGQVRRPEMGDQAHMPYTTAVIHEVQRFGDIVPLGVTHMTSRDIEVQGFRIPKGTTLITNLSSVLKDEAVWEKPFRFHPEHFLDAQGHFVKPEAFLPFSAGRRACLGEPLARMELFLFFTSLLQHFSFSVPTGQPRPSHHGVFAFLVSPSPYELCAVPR
Sequence of Cytochrome P450 3A4 (P08684 whole entry): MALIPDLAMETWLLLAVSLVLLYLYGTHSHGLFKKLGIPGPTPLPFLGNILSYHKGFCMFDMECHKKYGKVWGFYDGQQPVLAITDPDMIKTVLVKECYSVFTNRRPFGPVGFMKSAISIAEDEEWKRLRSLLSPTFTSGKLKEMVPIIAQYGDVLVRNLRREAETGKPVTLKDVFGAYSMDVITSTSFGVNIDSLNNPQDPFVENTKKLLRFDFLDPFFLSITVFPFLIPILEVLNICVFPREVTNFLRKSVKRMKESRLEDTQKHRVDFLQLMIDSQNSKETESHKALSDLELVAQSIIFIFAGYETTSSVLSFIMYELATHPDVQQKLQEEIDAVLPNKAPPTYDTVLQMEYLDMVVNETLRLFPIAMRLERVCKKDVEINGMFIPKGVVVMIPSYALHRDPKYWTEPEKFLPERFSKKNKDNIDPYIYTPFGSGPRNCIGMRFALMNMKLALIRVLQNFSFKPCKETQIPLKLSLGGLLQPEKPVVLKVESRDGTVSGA

Compound | clearance [1] [mL/min/kg] | bioavailability [2] [%] | IC50 [3] [nM] | AUC(0-inf) [4] [µM·h] | IC50 [5] [nM] | Vd [6] [L/kg] | half-life [7] [h] | also measured
COc1ccc2c(OCc3nnc4ccc(-c5ccccc5)cn34)ccnc2c1 |  |  |  |  | 31 |  |  | 
COc1cnc2ccc(Cc3nnc4c(F)cc(-c5cnn(C)c5)cn34)cc2c1 |  |  |  |  | 11 |  |  | 
Cn1cc(-c2cc(F)c3nnc(Cc4ccc5ncc(O)cc5c4)n3c2)cn1 |  |  |  |  | 51 |  |  | 
Cn1cc(-c2cc(F)c3nnc(Cc4ccc5nccnc5c4)n3c2)cn1 |  |  |  |  | 182 |  |  | 
CC(=O)Nc1nc2ccc(Cc3nnc4c(F)cc(-c5cnn(C)c5)cn34)cc2s1 |  |  |  |  | 67 |  |  | 
Cn1cc(-c2cc(F)c3nnc(Cc4ccc5nc(N)sc5c4)n3c2)cn1 |  |  |  |  | 52 |  |  | 
COc1cnc2ccc([C@H](C)c3nnc4c(F)cc(-c5cc(C)ns5)cn34)cc2c1 |  |  | 22 | 10.5 | 9 |  | 2.8 | 
COc1cnc2ccc([C@H](C)c3nnc4c(F)cc(-c5cn(C)cn5)cn34)cc2c1 | 4.33 | 27 | 4 | 2.7 | 1 | 0.37 | 1.3 | 
COc1cnc2ccc([C@H](C)c3nnc4c(F)cc(-c5cnn(C)c5)cn34)cc2c1 | 2.33 | 13 | 15 | 4.5 | 2 | 0.25 | 1.8 | 
COc1cnc2ccc([C@@H](C)c3nnc4c(F)cc(-c5cc(C)no5)cn34)cc2c1 |  |  |  |  | 370 |  |  | 
COc1cnc2ccc(C3(c4nnc5c(F)cc(-c6cc(C)no6)cn45)CC3)cc2c1 |  |  |  |  | 93 |  |  | 
CC[C@@H](c1ccc2ncc(OC)cc2c1)c1nnc2c(F)cc(-c3cc(C)no3)cn12 |  |  | 67 |  | 28 |  |  | 
Cc1cc(-c2cc(F)c3nnc([C@@H](C)c4ccc5ncc(O)cc5c4)n3c2)on1 |  |  |  |  |  |  |  | Drug metabolism [12]: metabolite_detected; Drug metabolism [13]: metabolite_detected; Drug metabolism [14]: metabolite_detected
COc1cnc2ccc([C@H](C)c3nnc4c(F)cc(-c5cc(CO)no5)cn34)cc2c1 |  |  |  |  |  |  |  | Drug metabolism [12]: metabolite_detected; Drug metabolism [13]: metabolite_detected; Drug metabolism [14]: metabolite_detected
Cc1cc(-c2cc(F)c3nnc([C@@H](C)c4ccc5ncc(OCCO)cc5c4)n3c2)on1 |  |  |  |  |  |  |  | Drug metabolism [15]: metabolite_detected; Drug metabolism [16]: metabolite_detected; Drug metabolism [17]: metabolite_detected; Drug metabolism [18]: metabolite_detected; Drug metabolism [19]: metabolite_detected
Cc1cc(-c2cc(F)c3nnc([C@@H](C)c4ccc5ncc(OCC(=O)O)cc5c4)n3c2)on1 |  |  |  |  |  |  |  | Drug metabolism [15]: metabolite_detected; Drug metabolism [16]: metabolite_detected; Drug metabolism [17]: metabolite_detected; Drug metabolism [18]: metabolite_detected; Drug metabolism [19]: metabolite_detected

Second part, led by results:

clearance [1] [mL/min/kg] | bioavailability [2] [%] | IC50 [3] [nM] | AUC(0-inf) [4] [µM·h] | IC50 [5] [nM] | Vd [6] [L/kg] | half-life [7] [h] | Compound | also measured
30.2 | 27 | 6 | 0.37 | 5 | 1.07 | 0.72 | Cc1cc(-c2cc(F)c3nnc([C@](C)(F)c4ccc5ncccc5c4)n3c2)sn1 | 
 |  |  |  | 7 |  |  | COc1ccc2c(OCc3nnc4c(F)cc(-c5ccccc5)cn34)ccnc2c1 | 
 |  |  |  | 210 |  |  | c1ccc(-c2ccc3nnc(Cc4ccc5ncccc5c4)n3c2)cc1 | 
 |  |  |  | 60 |  |  | Fc1cc(-c2ccccc2)cn2c(Cc3ccc4ncccc4c3)nnc12 | 
 |  |  |  | 23 |  |  | Fc1cc(-c2ccccc2)cn2c(C(F)(F)c3ccc4ncccc4c3)nnc12 | 
 |  | 32 |  | 12 |  |  | Fc1cc(-c2ccccn2)cn2c(C(F)(F)c3ccc4ncccc4c3)nnc12 | inhibition (INH) [8]: Not Active; inhibition (INH) [9]: Not Active
0.667 | 62 | 9 | 18.5 | 9 | 0.13 | 2.5 | Cc1cc(-c2cc(F)c3nnc(C(F)(F)c4ccc5ncccc5c4)n3c2)on1 | inhibition (INH) [8]: Not Active; inhibition (INH) [9]: Not Active
 |  | 35 |  | 11 |  |  | Cc1ncc(-c2cc(F)c3nnc(C(F)(F)c4ccc5ncccc5c4)n3c2)s1 | inhibition (INH) [8]: Not Active; inhibition (INH) [9]: Not Active
27.8 | 110 | 7 | 0.38 | 4 | 0.39 | 0.3 | Fc1cc(-c2cscn2)cn2c(C(F)(F)c3ccc4ncccc4c3)nnc12 | inhibition (INH) [8]: Not Active; inhibition (INH) [9]: Not Active
0.167 | 110 | 15 | 44.4 | 22 | 0.13 | 6.6 | Cn1cc(-c2cc(F)c3nnc(C(F)(F)c4ccc5ncccc5c4)n3c2)cn1 | inhibition (INH) [8]: Not Active; inhibition (INH) [9]: Not Active
0.167 | 40 | 25 | 42.6 | 24 | 0.09 | 4.4 | Fc1cc(-c2cnn(C3CC3)c2)cn2c(C(F)(F)c3ccc4ncccc4c3)nnc12 | inhibition (INH) [8]: Not Active; inhibition (INH) [9]: Not Active
 |  |  |  | 18 |  |  | Cn1cc(-c2cc(F)c3nnc(Cc4ccc5ncccc5c4)n3c2)cn1 | 
< 0.167 | 35 | 8 | 101 | 3 | 0.09 |  | COc1cnc2ccc(C(F)(F)c3nnc4c(F)cc(-c5cc(C)no5)cn34)cc2c1 | inhibition (INH) [8]: Not Active; Stability [10]: Stable; Stability [11]: Stable; inhibition (INH) [9]: Not Active
1.5 | 9 | 7 | 6.5 | 2 | 0.18 | 1.5 | COc1cnc2ccc(C(F)(F)c3nnc4c(F)cc(-c5cscn5)cn34)cc2c1 | inhibition (INH) [8]: Not Active; Stability [10]: Stable; Stability [11]: Stable; inhibition (INH) [9]: Not Active
 |  |  |  | 780 |  |  | Cc1cc(-c2cc(F)c3nnc([C@@](C)(F)c4ccc5ncccc5c4)n3c2)sn1 | 
22.2 | 10 | 4 | 0.52 | 5 | 1.25 | 1.1 | COc1cnc2ccc([C@@](C)(F)c3nnc4c(F)cc(-c5cc(C)ns5)cn34)cc2c1 | 
4.17 | 38 | 3 | 2.4 | 2 | 0.79 | 2.7 | COc1cnc2ccc([C@@](C)(F)c3nnc4c(F)cc(-c5cc(C)no5)cn34)cc2c1 | 
4.5 | 27 | 7 | 2.5 | 5 | 0.64 | 2.2 | COc1cnc2ccc([C@@](C)(F)c3nnc4c(F)cc(-c5cnn(C)c5)cn34)cc2c1 | 
25.5 |  | 12 | 0.44 | 7 | 0.38 | 0.33 | Cc1cc(-c2cc(F)c3nnc([C@@H](C)c4ccc5ncccc5c4)n3c2)sn1 | 
 |  |  |  | > 400 |  |  | Cc1cc(-c2cc(F)c3nnc(C(C)(C)c4ccc5ncc(O)cc5c4)n3c2)on1 | 
